This note sets out measurements from ChEMBL document CHEMBL2029221, “Acylprolinamides: a new class of peptide deformylase inhibitors with in vivo antibacterial activity” (Bioorg Med Chem Lett, 2012).

One may read the IC50 as the midpoint of a concentration-inhibition curve.

The structures appear in SMILES notation. Converted amounts (≈) assume the structure as drawn.

Test [1] deals with Staphylococcus aureus. Description: Antibacterial activity against Staphylococcus aureus Oxford by broth microdilution method. In kind it is functional. In a few lines: (§1)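 Broth microdilution following NCCLS document M7-A4. Serial two-fold dilutions from 0.06 to 64 mcg/ml were tested. The MIC was the lowest concentration preventing visible growth, with the endpoint read with the aid of a mirror reader.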
For orientation: Dilution methods test growth across graded concentrations, often in twofold steps.

For test [2], the target named is T1, Peptide deformylase (Staphylococcus aureus, UniProt P68826).
T1 sequence (P68826 whole entry): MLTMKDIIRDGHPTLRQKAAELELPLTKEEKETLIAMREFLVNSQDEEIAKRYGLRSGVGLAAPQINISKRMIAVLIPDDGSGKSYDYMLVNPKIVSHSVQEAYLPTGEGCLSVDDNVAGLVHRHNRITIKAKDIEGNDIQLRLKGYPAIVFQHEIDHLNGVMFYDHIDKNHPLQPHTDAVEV
Kind of test: Inhibition of Staphylococcus aureus PDF assessed as formate release from fMAS peptide substrate after 20 mins by formate dehydrogenase coupled assay.

The target of test [3] is T2, Peptide deformylase (Streptococcus pneumoniae serotype 4 (strain ATCC BAA-334 / TIGR4), UniProt Q9F2F0).
T2 sequence (Q9F2F0 whole entry): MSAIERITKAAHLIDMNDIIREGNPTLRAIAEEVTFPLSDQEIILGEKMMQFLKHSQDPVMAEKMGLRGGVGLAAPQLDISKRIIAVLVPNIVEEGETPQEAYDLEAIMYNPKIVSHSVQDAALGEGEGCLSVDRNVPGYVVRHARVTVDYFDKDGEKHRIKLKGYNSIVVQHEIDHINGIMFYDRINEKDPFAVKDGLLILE
Kind of test: Inhibition of Streptococcus pneumoniae PDF assessed as formate release from fMAS peptide substrate after 20 mins by formate dehydrogenase coupled assay.

The nature of test [4]: Inhibition of Haemophilus influenzae PDF assessed as formate release from fMAS peptide substrate after 20 mins by formate dehydrogenase coupled assay. Put shortly: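 Coupled assay in which formate released from the fMAS peptide is oxidized by formate dehydrogenase, reducing NAD to NADH, read as the rise in absorbance at 340. Reactions were started by adding PDF and velocities measured for 20 min at 25 °C. Values are the mean of at least 2 runs.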

Test [5] deals with Streptococcus pneumoniae. Kind of test: Antibacterial activity against Streptococcus pneumoniae 1629 by broth microdilution method. In kind it is functional. Put shortly:
as §1

Test [6] deals with Haemophilus influenzae. Kind of test: Antibacterial activity against Haemophilus influenzae Q1 by broth microdilution method. The test is classed as functional. Put shortly: as §1
For test [7], the system named is Moraxella catarrhalis. Description: Antibacterial activity against Moraxella catarrhalis 1502 by broth microdilution method. The test is classed as functional. Put shortly: as §1
Test [8] deals with Enterococcus faecalis. Kind of test: Antibacterial activity against Enterococcus faecalis 7 by broth microdilution method. In kind it is functional. In a few lines:
as §1

On to `CC(=O)NC(=O)[C@@H]1CCCN1C(=O)[C@H](CC1CCCC1)CN(O)C=O`, for which the MIC in test [1] is 1 µg/mL (≈ 2.83 µM); in test [5], 4 µg/mL (≈ 11.3 µM); in test [6], 0.25 µg/mL (≈ 0.707 µM); in test [7] it was at most 0.06 µg/mL; in test [8], 8 µg/mL (≈ 22.6 µM). For the same compound, the half-inhibitory concentration (IC50) in test [2] stood at 12 nM; in test [3], 4 nM; in test [4], 16 nM.
Consider `COCC(=O)NC(=O)[C@@H]1CCCN1C(=O)[C@H](CC1CCCC1)CN(O)C=O`, for which the MIC in test [1] is 4 µg/mL (≈ 10.4 µM); in test [5], 4 µg/mL (≈ 10.4 µM); in test [6] it was 0.125 µg/mL (≈ 0.326 µM); in test [7], at most 0.06 µg/mL; in test [8] it was 16 µg/mL (≈ 41.7 µM). The half-maximal inhibitory concentration (IC50) was 8 nM in test [2], 1 nM in test [3] and 13 nM in test [4].
Take `CC(C)C(=O)NC(=O)[C@@H]1CCCN1C(=O)[C@H](CC1CCCC1)CN(O)C=O`: the MIC in test [1] is 2 µg/mL (≈ 5.24 µM); in test [5] it was 2 µg/mL (≈ 5.24 µM); in test [6] it was 0.5 µg/mL (≈ 1.31 µM); in test [7], at most 0.06 µg/mL; in test [8], 4 µg/mL (≈ 10.5 µM). The IC50 in test [2] came out at 5 nM; in test [3], 1.5 nM; in test [4], 10 nM.
For `CC(C)CC(=O)NC(=O)[C@@H]1CCCN1C(=O)[C@H](CC1CCCC1)CN(O)C=O`, the MIC in test [1] was 1 µg/mL (≈ 2.53 µM); in test [5], 1 µg/mL (≈ 2.53 µM); in test [6], 0.5 µg/mL (≈ 1.26 µM); in test [7] it was at most 0.06 µg/mL; in test [8], 2 µg/mL (≈ 5.06 µM). Further, the values for the IC50 in test [2], in test [3] and in test [4] were 4 nM, 0.8 nM and 7 nM, respectively.
Turning to `O=CN(O)C[C@@H](CC1CCCC1)C(=O)N1CCC[C@H]1C(=O)NC(=O)C1CCC1`, the MIC in test [1] is 1 µg/mL (≈ 2.54 µM); in test [5], 1 µg/mL (≈ 2.54 µM); in test [6], 1 µg/mL (≈ 2.54 µM); in test [7], at most 0.06 µg/mL; in test [8], 8 µg/mL (≈ 20.3 µM). For the same compound, the IC50 in test [2] was 5 nM; in test [3] it was 0.7 nM; in test [4], 9 nM.
As for `O=CN(O)C[C@@H](CC1CCCC1)C(=O)N1CCC[C@H]1C(=O)NC(=O)C1CC1`, the MIC in test [1] was 0.5 µg/mL (≈ 1.32 µM); in test [5], 1 µg/mL (≈ 2.64 µM); in test [6] it was 0.125 µg/mL (≈ 0.329 µM); in test [7], at most 0.06 µg/mL; in test [8] it was 2 µg/mL (≈ 5.27 µM). Moreover, the 50% inhibitory concentration (IC50) in test [2] stood at 2.3 nM; in test [3] it was 1.2 nM; in test [4], 5.5 nM.
With `O=CN(O)C[C@@H](CC1CCCC1)C(=O)N1CCC[C@H]1C(=O)NC(=O)C1CCCC1`, the MIC in test [1] was 0.5 µg/mL (≈ 1.23 µM); in test [5], 0.25 µg/mL (≈ 0.613 µM); in test [6], 0.25 µg/mL (≈ 0.613 µM); in test [7] it was at most 0.06 µg/mL; in test [8], 1 µg/mL (≈ 2.45 µM). Also, the half-maximal inhibitory concentration (IC50) amounted to 2.5 nM in test [2], 0.43 nM in test [3] and 6.1 nM in test [4].
In the case of `O=CN(O)C[C@@H](CC1CCCC1)C(=O)N1CCC[C@H]1C(=O)NC(=O)C1CCCCC1`, the MIC is 1 µg/mL (≈ 2.37 µM) in test [1]; 0.25 µg/mL (≈ 0.593 µM) in test [5]; 0.5 µg/mL (≈ 1.19 µM) in test [6]; at most 0.06 µg/mL in test [7]; 1 µg/mL (≈ 2.37 µM) in test [8]. The IC50 was 3.7 nM in test [2], 0.5 nM in test [3] and 5.2 nM in test [4].
As for `O=CN(O)C[C@@H](CC1CCCC1)C(=O)N1CCC[C@H]1C(=O)NC(=O)NCCCc1ccccc1`, the MIC was 0.5 µg/mL (≈ 1.06 µM) in test [1]; 0.25 µg/mL (≈ 0.529 µM) in test [5]; 8 µg/mL (≈ 16.9 µM) in test [6]; at most 0.06 µg/mL in test [7]; 2 µg/mL (≈ 4.23 µM) in test [8]. Besides, the IC50 stood at 1 nM in test [2], 0.19 nM in test [3] and 4.1 nM in test [4].
Consider `C=CCNC(=O)NC(=O)[C@@H]1CCCN1C(=O)[C@H](CC1CCCC1)CN(O)C=O`, for which the MIC in test [1] is 0.5 µg/mL (≈ 1.27 µM); in test [5], 1 µg/mL (≈ 2.54 µM); in test [6] it was 1 µg/mL (≈ 2.54 µM); in test [7], at most 0.06 µg/mL; in test [8], 2 µg/mL (≈ 5.07 µM). The figures for the IC50 in test [2], in test [3] and in test [4] were 10 nM, 2.1 nM and 20 nM, respectively.
As for `O=CN(O)C[C@@H](CC1CCCC1)C(=O)N1CCC[C@H]1C(=O)NC(=O)NCCc1ccncc1`, the MIC in test [1] is 2 µg/mL (≈ 4.35 µM); in test [5] it was 1 µg/mL (≈ 2.18 µM); in test [6] it was 2 µg/mL (≈ 4.35 µM); in test [7], at most 0.06 µg/mL; in test [8], 8 µg/mL (≈ 17.4 µM). Also, the half-maximal inhibitory concentration (IC50) in test [2] was found to be 1.7 nM; in test [3] it was 0.35 nM; in test [4] it was 4.4 nM.
Turning to `O=CN(O)C[C@@H](CC1CCCC1)C(=O)N1CCC[C@H]1C(=O)NC(=O)NCCc1cccnc1`, the MIC in test [1] is 2 µg/mL (≈ 4.35 µM); in test [5], 1 µg/mL (≈ 2.18 µM); in test [6], 2 µg/mL (≈ 4.35 µM); in test [7], at most 0.06 µg/mL; in test [8], above 64 µg/mL. Further, the IC50 in test [2] came to 1.4 nM; in test [3], 0.37 nM; in test [4], 4.7 nM.
`O=CN(O)C[C@@H](CC1CCCC1)C(=O)N1CCC[C@H]1C(=O)NC(=O)NCCc1ccccn1`: the MIC is 1 µg/mL (≈ 2.18 µM) in test [1]; 0.5 µg/mL (≈ 1.09 µM) in test [5]; 1 µg/mL (≈ 2.18 µM) in test [6]; at most 0.06 µg/mL in test [7]; 4 µg/mL (≈ 8.7 µM) in test [8]. Also, the IC50 in test [2] worked out at 1.4 nM; in test [3], 0.35 nM; in test [4] it was 5.9 nM.
As to `O=CN(O)C[C@@H](CC1CCCC1)C(=O)N1CCC[C@H]1C(=O)NC(=O)NCCc1cnccn1`, the MIC was 2 µg/mL (≈ 4.34 µM) in test [1]; 1 µg/mL (≈ 2.17 µM) in test [5]; 2 µg/mL (≈ 4.34 µM) in test [6]; at most 0.06 µg/mL in test [7]; 8 µg/mL (≈ 17.4 µM) in test [8]. Moreover, the IC50 in test [2] stood at 1.4 nM; in test [3], 0.41 nM; in test [4], 6.1 nM.
For `O=CN(O)C[C@@H](CC1CCCC1)C(=O)N1CCC[C@H]1C(=O)NC(=O)NCCO`, the MIC was 4 µg/mL (≈ 10 µM) in test [1]; 2 µg/mL (≈ 5.02 µM) in test [5]; 0.5 µg/mL (≈ 1.25 µM) in test [6]; 0.125 µg/mL (≈ 0.314 µM) in test [7]; 32 µg/mL (≈ 80.3 µM) in test [8]. Moreover, the half-maximal inhibitory concentration (IC50) in test [2] stood at 3.8 nM; in test [3], 1.1 nM; in test [4], 8.8 nM.
Consider `O=CN(O)C[C@@H](CC1CCCC1)C(=O)N1CCC[C@H]1C(=O)NC(=O)NCCCO`, for which the MIC in test [1] was found to be 4 µg/mL (≈ 9.7 µM); in test [5] it was 2 µg/mL (≈ 4.85 µM); in test [6] it was 1 µg/mL (≈ 2.42 µM); in test [7], 0.125 µg/mL (≈ 0.303 µM); in test [8], 16 µg/mL (≈ 38.8 µM). Moreover, the IC50 amounted to 3.2 nM in test [2], 0.77 nM in test [3] and 6.9 nM in test [4].
For `NCCNC(=O)NC(=O)[C@@H]1CCCN1C(=O)[C@H](CC1CCCC1)CN(O)C=O`, the MIC in test [1] is 16 µg/mL (≈ 40.3 µM); in test [5], 16 µg/mL (≈ 40.3 µM); in test [6], above 64 µg/mL; in test [7] it was 2 µg/mL (≈ 5.03 µM); in test [8], above 64 µg/mL. The IC50 in test [2] amounted to 2.3 nM; in test [3] it was 0.38 nM; in test [4], 7 nM.
As to `NC(=O)CCNC(=O)NC(=O)[C@@H]1CCCN1C(=O)[C@H](CC1CCCC1)CN(O)C=O`, the MIC in test [1] is 32 µg/mL (≈ 75.2 µM); in test [5], 8 µg/mL (≈ 18.8 µM); in test [6], 2 µg/mL (≈ 4.7 µM); in test [7], 0.5 µg/mL (≈ 1.18 µM); in test [8], above 64 µg/mL. The IC50 in test [2] is 3.3 nM; in test [3] it was 0.72 nM; in test [4] it was 6.3 nM.
With `O=CN(O)C[C@@H](CC1CCCC1)C(=O)N1CCC[C@H]1C(=O)NC(=O)NCCc1c[nH]cn1`, the MIC in test [1] is 64 µg/mL (≈ 143 µM); in test [5], 8 µg/mL (≈ 17.8 µM); in test [6], 16 µg/mL (≈ 35.7 µM); in test [7] it was 0.5 µg/mL (≈ 1.11 µM); in test [8], above 64 µg/mL. In addition, the values for the IC50 in test [2], in test [3] and in test [4] were 1.3 nM, 0.15 nM and 4.3 nM, respectively.
